Data set [1] concerns the target T1, Polyunsaturated fatty acid 5-lipoxygenase (Homo sapiens) (UniProt P09917).
T1 sequence (whole entry): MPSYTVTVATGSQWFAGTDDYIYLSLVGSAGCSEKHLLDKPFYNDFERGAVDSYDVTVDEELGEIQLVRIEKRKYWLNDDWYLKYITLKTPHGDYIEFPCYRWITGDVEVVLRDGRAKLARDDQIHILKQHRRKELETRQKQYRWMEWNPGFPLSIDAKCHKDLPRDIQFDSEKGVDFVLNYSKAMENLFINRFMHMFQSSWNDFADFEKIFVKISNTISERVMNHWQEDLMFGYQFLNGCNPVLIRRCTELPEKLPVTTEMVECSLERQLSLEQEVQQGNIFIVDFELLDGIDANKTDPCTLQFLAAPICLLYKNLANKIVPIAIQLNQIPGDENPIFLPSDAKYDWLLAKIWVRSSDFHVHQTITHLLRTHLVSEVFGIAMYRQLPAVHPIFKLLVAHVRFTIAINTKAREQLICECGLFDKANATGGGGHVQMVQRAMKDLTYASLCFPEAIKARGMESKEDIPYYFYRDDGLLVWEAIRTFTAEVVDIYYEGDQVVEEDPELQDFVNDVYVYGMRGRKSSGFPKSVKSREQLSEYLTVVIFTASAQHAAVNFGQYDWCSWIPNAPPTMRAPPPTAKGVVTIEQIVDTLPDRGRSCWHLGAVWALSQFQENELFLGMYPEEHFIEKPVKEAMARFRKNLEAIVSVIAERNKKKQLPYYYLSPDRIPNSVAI
As to the kind of experiment: Inhibition of 5-lipoxygenase in human polynuclear leukocytes assessed as residual activity at 10 uM preincubated for 15 mins measured after 10 mins by HPLC analysis relative to control. Type of data set: cell-based. The method in brief:
(§1)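 Freshly isolated human PMNL (5 × 10^6 per mL PBS pH 7.4, 1 mg/mL glucose, 1 mM CaCl2) preincubated with compounds 15 min at 37 °C, then stimulated with A23187 (2.5 µM) plus AA (20 µM) for 10 min. Methanol stop, PGB1 internal standard; LTB4, all-trans isomers and 5-H(P)ETE per 10^6 cells by HPLC. n≥3, mean ± SE.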

The target in data set [2] is T1, Polyunsaturated fatty acid 5-lipoxygenase (Homo sapiens). Briefly: Inhibition of 5-lipoxygenase in cell free S100 freshly isolated human PMNL cells assessed as assessed as residual activity at 10 uM preincubated for 15 mins measured after 10 mins by HPLC analysis relative to control. In outline:
(§2)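 Human donor PMNL in PBS with 1 mM EDTA plus protease inhibitors, sonicated, spun 100,000g 70 min at 4 °C. S100 equivalent to 7.5 × 10^6 cells in PBS pH 7.4, 1 mM EDTA, 1 mM ATP; compound or DMSO 15 min at 4 °C, then 20 µM AA plus 2 mM CaCl2, 10 min at 37 °C. Methanol stop; products by HPLC; n≥3, mean ± SE.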

For data set [3], the system named is U-937. Briefly: Cytotoxicity against human U937 cells assessed as cell viability after 48 hrs by WST-1 assay. Type of data set: cell-based. As to conditions: U-937, 48 h. The method in brief:
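U937 cells (10^4 per well, RPMI with 10% FCS, 37 °C, 5% CO2) treated with increasing compound concentrations for 48 h in 10% FCS; mitochondrial metabolic activity read by WST-1 kit protocol. IC50 for viability loss; at least three experiments, mean ± SE.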
For orientation: Tetrazolium assays rely on reduction of a dye to a coloured formazan, in cell work by metabolically active cells.

For data set [4], the system named is U-937. Briefly: Cytotoxicity against human U937 cells assessed as LDH leakage at 30 uM after 48 hrs by microplate reader assay relative to control. As to conditions: u-937, 48 h. In kind it is cell-based.
In data set [5] the target is T2, Polyunsaturated fatty acid 5-lipoxygenase (Homo sapiens, UniProt P09917).
T2 sequence (P09917 whole entry): T1 sequence (whole entry)
Briefly: Inhibition of 5-lipoxygenase in human polynuclear leukocytes assessed as inhibition of A23187-stimulated 5-LO product formation preincubated for 15 mins measured after 10 mins by HPLC analysis. In kind it is cell-based.

Data set [6] concerns the target T2, Polyunsaturated fatty acid 5-lipoxygenase. As to the kind of experiment: Inhibition of 5-lipoxygenase in cell free S100 freshly isolated human PMNL cells assessed as inhibition of 5-LO product formation preincubated for 15 mins measured after 10 mins by HPLC analysis.
The target in data set [7] is T1, Polyunsaturated fatty acid 5-lipoxygenase (Homo sapiens). As to the kind of experiment: Inhibition of 5-lipoxygenase in human polynuclear leukocytes assessed as residual activity at 1 uM preincubated for 15 mins measured after 10 mins by HPLC analysis relative to control. Type of data set: cell-based. The method in brief: as §1
For data set [8] the target is unchanged. Briefly: Inhibition of 5-lipoxygenase in cell free S100 freshly isolated human PMNL cells assessed as assessed as residual activity at 1 uM preincubated for 15 mins measured after 10 mins by HPLC analysis relative to control. The method in brief:
as §2

Bounds are passed on as bounds.

On to `CC(=O)N(O)C/C=C/c1cccc(Oc2ccccc2)c1`, for which the Activity in data set [1] was less than 10%; in data set [2], less than 10%; in the data set on U-937 [4], 0.8%. In addition, the concentration for half-maximal inhibition (IC50) (commonly the concentration at which inhibition is half-maximal) with U-937 [3] was more than 30 µM.
As to `COc1ccc(C2=NC(=O)/C(=C/c3cc4ccccc4[nH]3)S2)cc1`, the figures for the concentration for half-maximal inhibition (IC50) in data set [5] and in data set [6] were 0.67 µM and 0.57 µM, respectively. Also, the Activity was 20.5% in data set [1] and 21.4% in data set [2].
`COc1ccc(/C=C2\SC(c3cccc(NC(=O)C45CC6CC(CC(C6)C4)C5)c3)=NC2=O)cc1`: the half-inhibitory concentration (IC50) with U-937 [3] is more than 30 µM. Further, the Activity in the data set with U-937 [4] is recorded as 8.4%.
In the same order, the values of `COc1ccc(/C(C)=C2\SC(c3ccc(C)cc3)=NC2=O)cc1` are 12.1 µM and 106%.
The matching figures for `COc1ccc(/C=C2\SC(c3ccc(Cl)cc3)=NC2=O)c2ccccc12`: more than 30 µM and 12.2%.
In the same order, the values of `COc1ccc(/C=C2\SC(c3ccc(C)cc3)=NC2=O)cc1` are more than 30 µM and 2.7%.
For the molecule `COc1ccc(/C=C2\SC(c3ccc(N)cc3)=NC2=O)cc1`, the Activity in data set [7] was 72.9%; in data set [8] it was 37.2%.
In the case of `COc1ccc(/C=C2\SC(c3ccc(OC)cc3)=NC2=O)cc1`, the results for the Activity in data set [2] and in data set [7] were 38.8% and 21.4%, respectively.
As to `CCCOc1ccc(/C=C2\SC(c3ccc(Cl)cc3)=NC2=O)cc1`, in the data set with U-937 [3], the IC50 stood at 21.1 µM. Besides, in the data set on U-937 [4], the Activity is recorded as 48.9%.
The matching figures for `COc1ccc(/C=C2\SC(c3ccc4ccccc4c3)=NC2=O)cc1`: more than 30 µM and 4.1%.
The matching figures for `COc1ccc(C2=NC(=O)/C(=C/c3ccc(C)cc3)S2)cc1`: more than 30 µM and 15.8%.
In the same order, the values of `O=C1N=C(c2ccc(Cl)cc2)S/C1=C\c1ccc(Oc2ccccc2)cc1` are more than 30 µM and 12%.

The values above are taken from ChEMBL document CHEMBL2029222, “Synthesis and biological evaluation of a class of 5-benzylidene-2-phenyl-thiazolinones as potent 5-lipoxygenase inhibitors” (Bioorg Med Chem, 2012).
